In ChEMBL document CHEMBL2424622, “Development of amino-pyrimidine inhibitors of c-Jun N-terminal kinase (JNK): kinase profiling guided optimization of a 1,2,3-benzotriazole lead” (Bioorg Med Chem Lett, 2013):

Assays:
[1] = target: Aurora kinase B (Homo sapiens) (UniProt Q96GD4); test: Competitive binding affinity to AURKB (unknown origin) at 10 uM in presence of ATP relative to control
Procedure, shortened: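 In vitro ATP-site competition binding assay across a diverse panel of 128 kinases, with each compound tested at a single concentration. Kinase binding is expressed relative to control.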

[2] = target: Proto-oncogene tyrosine-protein kinase receptor Ret (Homo sapiens) (UniProt P07949); test: Competitive binding affinity to RET (unknown origin) at 10 uM in presence of ATP relative to control
[3] = target: Serine/threonine-protein kinase 32B (Homo sapiens) (UniProt Q9NY57); test: Competitive binding affinity to YANK2 (unknown origin) at 10 uM in presence of ATP relative to control
[4] = target: Serine/threonine-protein kinase MRCK gamma (Homo sapiens) (UniProt Q6DT37); test: Competitive binding affinity to DMPK2 (unknown origin) at 10 uM in presence of ATP relative to control
[5] = target: T1, Mitogen-activated protein kinase kinase kinase 5 (Homo sapiens) (UniProt Q99683); test: Competitive binding affinity to MAP3K5 (unknown origin) at 10 uM in presence of ATP relative to control
T1 sequence (whole entry): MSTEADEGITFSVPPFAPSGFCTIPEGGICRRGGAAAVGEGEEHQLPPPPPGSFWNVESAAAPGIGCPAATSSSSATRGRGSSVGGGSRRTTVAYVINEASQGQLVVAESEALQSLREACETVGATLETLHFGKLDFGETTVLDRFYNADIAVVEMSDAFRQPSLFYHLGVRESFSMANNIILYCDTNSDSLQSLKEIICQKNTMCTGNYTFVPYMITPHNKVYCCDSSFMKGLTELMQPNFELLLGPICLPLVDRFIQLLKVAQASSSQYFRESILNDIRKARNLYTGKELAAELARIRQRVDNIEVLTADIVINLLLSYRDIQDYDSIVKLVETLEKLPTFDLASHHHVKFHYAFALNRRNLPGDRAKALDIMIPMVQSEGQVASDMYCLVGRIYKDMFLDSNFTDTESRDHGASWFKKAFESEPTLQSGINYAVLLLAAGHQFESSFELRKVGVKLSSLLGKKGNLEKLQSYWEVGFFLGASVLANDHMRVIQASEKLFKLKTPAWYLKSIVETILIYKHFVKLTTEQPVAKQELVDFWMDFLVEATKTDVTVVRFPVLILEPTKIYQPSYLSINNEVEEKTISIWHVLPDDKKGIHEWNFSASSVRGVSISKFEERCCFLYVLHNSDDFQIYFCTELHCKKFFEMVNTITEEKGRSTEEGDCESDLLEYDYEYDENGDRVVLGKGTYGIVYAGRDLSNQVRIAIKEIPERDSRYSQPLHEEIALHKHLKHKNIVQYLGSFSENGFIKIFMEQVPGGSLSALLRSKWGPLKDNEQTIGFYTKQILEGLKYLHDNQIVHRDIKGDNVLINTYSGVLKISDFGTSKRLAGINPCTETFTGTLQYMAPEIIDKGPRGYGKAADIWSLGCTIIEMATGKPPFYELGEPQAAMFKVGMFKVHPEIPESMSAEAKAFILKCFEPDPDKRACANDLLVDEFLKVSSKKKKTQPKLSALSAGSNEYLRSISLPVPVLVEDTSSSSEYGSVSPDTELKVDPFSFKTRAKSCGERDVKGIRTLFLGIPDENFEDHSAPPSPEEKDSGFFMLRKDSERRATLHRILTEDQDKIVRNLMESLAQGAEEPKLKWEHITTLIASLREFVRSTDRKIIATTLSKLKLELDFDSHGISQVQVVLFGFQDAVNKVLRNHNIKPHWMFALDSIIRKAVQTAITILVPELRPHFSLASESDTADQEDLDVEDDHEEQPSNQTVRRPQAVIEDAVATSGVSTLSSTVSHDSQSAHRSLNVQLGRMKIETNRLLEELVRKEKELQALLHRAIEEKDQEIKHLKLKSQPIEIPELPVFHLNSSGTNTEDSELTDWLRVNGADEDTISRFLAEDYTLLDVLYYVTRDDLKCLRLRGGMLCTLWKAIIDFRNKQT

[6] = target: Tyrosine-protein kinase receptor Tie-1 (Homo sapiens) (UniProt P35590); test: Competitive binding affinity to TIE1 (unknown origin) at 10 uM in presence of ATP relative to control
[7] = target: Dual specificity tyrosine-phosphorylation-regulated kinase 1B (Homo sapiens) (UniProt Q9Y463); test: Competitive binding affinity to DYRK1B (unknown origin) at 10 uM in presence of ATP relative to control
[8] = target: T2, Serine/threonine-protein kinase D2 (Homo sapiens) (UniProt Q9BZL6); test: Competitive binding affinity to PRKD2 (unknown origin) at 10 uM in presence of ATP relative to control
T2 sequence (whole entry): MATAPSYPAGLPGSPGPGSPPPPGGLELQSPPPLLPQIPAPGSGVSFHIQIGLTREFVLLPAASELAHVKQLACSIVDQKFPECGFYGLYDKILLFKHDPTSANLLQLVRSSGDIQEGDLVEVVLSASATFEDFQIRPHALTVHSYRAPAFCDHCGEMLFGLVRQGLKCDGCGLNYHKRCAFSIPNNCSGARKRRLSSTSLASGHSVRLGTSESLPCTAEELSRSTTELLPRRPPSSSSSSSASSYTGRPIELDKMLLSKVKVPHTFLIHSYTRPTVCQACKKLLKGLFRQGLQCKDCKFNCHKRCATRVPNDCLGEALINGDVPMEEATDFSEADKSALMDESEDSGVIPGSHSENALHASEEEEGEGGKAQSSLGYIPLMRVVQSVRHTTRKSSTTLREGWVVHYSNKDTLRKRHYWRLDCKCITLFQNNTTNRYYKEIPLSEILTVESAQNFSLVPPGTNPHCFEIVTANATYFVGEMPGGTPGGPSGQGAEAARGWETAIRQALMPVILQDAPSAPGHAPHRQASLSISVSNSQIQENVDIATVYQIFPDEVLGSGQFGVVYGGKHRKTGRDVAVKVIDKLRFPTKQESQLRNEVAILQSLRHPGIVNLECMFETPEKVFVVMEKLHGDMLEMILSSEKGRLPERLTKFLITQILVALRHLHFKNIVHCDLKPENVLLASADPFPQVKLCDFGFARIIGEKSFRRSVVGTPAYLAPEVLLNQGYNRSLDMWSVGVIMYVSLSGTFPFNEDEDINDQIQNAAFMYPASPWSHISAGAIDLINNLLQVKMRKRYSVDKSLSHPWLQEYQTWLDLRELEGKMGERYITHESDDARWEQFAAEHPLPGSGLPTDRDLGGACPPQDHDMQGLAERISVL

[9] = target: Serine/threonine-protein kinase SIK2 (Homo sapiens) (UniProt Q9H0K1); test: Competitive binding affinity to SNF1LK2 (unknown origin) at 10 uM in presence of ATP relative to control
Chain of Serine/threonine-protein kinase SIK2 (Homo sapiens) (Q9H0K1 whole entry, looked up): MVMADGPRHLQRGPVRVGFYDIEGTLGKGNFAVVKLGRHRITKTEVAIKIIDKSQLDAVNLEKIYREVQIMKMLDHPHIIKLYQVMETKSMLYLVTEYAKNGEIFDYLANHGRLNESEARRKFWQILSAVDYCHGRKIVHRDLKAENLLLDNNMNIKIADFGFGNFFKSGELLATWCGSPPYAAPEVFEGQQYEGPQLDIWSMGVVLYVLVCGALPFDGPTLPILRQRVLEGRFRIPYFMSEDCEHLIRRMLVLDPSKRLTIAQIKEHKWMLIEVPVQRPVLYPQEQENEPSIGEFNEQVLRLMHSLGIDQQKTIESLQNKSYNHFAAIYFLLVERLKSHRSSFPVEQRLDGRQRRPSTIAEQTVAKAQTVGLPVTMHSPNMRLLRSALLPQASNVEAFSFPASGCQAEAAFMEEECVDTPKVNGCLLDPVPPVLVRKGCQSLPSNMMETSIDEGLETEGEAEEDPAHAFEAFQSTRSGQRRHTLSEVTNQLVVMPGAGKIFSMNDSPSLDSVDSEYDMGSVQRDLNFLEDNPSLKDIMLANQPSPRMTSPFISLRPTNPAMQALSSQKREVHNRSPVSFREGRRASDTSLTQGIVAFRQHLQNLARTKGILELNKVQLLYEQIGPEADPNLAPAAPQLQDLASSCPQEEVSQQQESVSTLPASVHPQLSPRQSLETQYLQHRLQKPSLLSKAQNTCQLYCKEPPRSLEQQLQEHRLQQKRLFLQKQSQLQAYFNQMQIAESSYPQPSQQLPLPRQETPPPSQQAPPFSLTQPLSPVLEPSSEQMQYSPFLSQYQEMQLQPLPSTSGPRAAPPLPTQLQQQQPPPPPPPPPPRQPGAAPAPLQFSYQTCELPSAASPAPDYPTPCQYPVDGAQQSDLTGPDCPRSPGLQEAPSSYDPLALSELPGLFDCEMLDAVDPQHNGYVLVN

Chain of Aurora kinase B (Homo sapiens) (Q96GD4 whole entry): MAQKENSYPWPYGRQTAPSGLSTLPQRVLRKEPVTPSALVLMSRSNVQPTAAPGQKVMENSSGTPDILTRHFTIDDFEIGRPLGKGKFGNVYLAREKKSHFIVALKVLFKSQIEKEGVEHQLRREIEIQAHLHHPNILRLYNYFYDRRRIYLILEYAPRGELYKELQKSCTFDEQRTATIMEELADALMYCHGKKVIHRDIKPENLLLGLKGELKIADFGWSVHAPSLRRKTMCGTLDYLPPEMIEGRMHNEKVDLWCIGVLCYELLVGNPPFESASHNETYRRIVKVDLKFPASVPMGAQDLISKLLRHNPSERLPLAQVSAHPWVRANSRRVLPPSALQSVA
Chain of Proto-oncogene tyrosine-protein kinase receptor Ret (Homo sapiens) (P07949 whole entry): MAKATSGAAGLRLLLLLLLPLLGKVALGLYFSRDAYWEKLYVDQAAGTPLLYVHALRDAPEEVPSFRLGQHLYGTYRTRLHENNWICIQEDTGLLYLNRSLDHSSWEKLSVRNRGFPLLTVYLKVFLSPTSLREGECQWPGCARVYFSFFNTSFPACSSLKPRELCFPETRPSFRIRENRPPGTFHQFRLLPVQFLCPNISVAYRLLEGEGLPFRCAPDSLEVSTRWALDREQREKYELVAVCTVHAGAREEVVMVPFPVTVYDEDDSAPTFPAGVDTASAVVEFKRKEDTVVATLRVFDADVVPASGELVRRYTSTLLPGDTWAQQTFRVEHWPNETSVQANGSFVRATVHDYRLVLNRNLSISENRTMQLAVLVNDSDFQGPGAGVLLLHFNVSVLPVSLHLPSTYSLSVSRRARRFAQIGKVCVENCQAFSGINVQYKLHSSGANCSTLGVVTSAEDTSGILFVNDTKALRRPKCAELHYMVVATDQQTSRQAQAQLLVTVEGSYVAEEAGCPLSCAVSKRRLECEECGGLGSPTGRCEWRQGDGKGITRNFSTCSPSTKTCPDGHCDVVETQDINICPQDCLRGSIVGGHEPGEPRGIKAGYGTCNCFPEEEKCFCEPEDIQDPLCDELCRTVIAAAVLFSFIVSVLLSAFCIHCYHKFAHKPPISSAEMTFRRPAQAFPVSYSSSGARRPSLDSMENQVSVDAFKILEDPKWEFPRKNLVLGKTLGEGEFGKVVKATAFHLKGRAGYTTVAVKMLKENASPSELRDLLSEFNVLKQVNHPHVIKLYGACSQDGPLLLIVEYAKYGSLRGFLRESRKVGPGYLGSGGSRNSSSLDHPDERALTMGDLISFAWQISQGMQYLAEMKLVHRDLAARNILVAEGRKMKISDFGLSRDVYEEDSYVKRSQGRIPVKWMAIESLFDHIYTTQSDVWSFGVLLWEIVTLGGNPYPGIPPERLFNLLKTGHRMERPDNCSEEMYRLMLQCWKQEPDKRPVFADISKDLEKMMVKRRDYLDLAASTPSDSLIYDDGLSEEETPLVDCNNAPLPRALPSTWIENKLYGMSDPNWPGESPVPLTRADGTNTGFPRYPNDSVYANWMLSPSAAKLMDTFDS
Chain of Dual specificity tyrosine-phosphorylation-regulated kinase 1B (Homo sapiens) (Q9Y463 whole entry, looked up): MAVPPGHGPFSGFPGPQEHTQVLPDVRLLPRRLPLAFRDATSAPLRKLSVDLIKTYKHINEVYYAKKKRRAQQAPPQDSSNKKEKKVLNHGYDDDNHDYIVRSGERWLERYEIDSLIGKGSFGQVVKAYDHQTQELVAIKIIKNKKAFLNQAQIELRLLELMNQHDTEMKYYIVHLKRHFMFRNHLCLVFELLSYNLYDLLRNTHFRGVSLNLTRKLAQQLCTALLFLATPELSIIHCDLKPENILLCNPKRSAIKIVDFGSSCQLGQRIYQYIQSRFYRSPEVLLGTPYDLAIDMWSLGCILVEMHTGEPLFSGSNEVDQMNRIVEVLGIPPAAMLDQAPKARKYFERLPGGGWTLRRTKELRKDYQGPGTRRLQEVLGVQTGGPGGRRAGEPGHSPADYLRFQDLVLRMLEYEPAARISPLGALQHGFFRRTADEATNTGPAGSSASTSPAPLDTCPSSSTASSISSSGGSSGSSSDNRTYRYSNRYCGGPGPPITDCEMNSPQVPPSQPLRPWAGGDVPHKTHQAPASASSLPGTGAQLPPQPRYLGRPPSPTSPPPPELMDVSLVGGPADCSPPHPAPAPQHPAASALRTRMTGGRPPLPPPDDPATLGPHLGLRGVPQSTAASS
Chain of Tyrosine-protein kinase receptor Tie-1 (Homo sapiens) (P35590 whole entry): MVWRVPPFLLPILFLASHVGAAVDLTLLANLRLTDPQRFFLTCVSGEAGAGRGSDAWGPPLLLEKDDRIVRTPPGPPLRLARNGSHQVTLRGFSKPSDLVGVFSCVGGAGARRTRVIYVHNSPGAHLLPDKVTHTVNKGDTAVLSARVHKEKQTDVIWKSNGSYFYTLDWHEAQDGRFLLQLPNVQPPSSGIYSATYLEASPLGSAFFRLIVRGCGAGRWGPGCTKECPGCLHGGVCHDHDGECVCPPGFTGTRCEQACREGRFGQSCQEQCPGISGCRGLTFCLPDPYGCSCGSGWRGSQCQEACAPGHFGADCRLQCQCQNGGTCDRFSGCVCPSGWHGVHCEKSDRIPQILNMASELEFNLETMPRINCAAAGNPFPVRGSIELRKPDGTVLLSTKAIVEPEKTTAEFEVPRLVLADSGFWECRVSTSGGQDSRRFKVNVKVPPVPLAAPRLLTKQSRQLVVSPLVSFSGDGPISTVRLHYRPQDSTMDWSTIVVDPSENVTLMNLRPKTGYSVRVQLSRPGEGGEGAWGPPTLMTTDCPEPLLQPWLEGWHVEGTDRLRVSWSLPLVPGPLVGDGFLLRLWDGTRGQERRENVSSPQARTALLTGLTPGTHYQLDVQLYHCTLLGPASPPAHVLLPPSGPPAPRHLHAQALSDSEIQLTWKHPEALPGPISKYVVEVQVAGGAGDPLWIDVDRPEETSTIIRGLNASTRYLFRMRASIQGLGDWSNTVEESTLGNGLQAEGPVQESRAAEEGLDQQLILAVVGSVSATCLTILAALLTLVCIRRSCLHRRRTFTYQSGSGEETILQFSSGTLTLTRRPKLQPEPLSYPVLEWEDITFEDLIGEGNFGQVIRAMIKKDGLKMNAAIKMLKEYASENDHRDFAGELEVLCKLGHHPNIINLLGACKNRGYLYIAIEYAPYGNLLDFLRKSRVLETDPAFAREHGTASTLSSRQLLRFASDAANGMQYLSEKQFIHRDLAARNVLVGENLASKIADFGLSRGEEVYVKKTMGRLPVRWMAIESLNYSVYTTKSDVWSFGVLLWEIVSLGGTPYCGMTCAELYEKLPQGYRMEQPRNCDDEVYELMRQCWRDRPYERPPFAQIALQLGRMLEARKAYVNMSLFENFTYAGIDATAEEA
Chain of Serine/threonine-protein kinase 32B (Homo sapiens) (Q9NY57 whole entry): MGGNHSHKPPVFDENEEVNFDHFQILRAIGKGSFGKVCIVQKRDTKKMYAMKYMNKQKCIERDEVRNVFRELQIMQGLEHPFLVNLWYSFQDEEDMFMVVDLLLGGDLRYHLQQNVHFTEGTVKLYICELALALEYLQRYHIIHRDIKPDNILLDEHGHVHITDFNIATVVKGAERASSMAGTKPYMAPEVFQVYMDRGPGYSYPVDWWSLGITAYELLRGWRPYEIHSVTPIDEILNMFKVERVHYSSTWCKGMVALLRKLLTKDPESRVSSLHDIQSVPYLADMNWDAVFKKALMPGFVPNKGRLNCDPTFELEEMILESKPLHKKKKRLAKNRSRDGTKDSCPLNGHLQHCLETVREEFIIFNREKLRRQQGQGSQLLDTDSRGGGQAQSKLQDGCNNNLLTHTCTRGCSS

| inhibition [1] | inhibition [2] | inhibition [3] | inhibition [4] | inhibition [5] | inhibition [6] | inhibition [7] | inhibition [8] | inhibition [9] | Structure (SMILES) |
| --- | --- | --- | --- | --- | --- | --- | --- | --- | --- |
| 91% | 94% | < 50% | – | – | – | – | – | – | O[C@H]1CC[C@H](Nc2nccc(-c3n[nH]c4ccccc34)n2)CC1 |
| < 50% | < 50% | < 50% | < 50% | < 50% | < 50% | 100% | 88% | < 50% | O[C@H]1CC[C@H](Nc2nccc(-n3ccc4ccccc43)n2)CC1 |
| 68% | < 50% | < 50% | < 50% | < 50% | < 50% | 100% | 98% | 73% | O[C@H]1CC[C@H](Nc2nccc(-n3nnc4ccccc43)n2)CC1 |
| < 50% | < 50% | < 50% | < 50% | < 50% | < 50% | 99% | 91% | < 50% | O[C@H]1CC[C@H](Nc2nccc(-n3ncc4ccccc43)n2)CC1 |
